# Source: paper PMC3272321 (Chemical biology & drug design, 2011)
# Tests used:
# [1] = assay type: in vivo, athymic nude rats; settings: for route of clearance: images through 24 h
# aqueous solubility = assay type: physicochemical; settings: water
# [2] = test system: lung adenocarcinoma H441 cells; assay: cell proliferation by hexosaminidase assay; assay type: cell-based, Human; settings: 1 and 10 μM, 24–72 h
# Summary of the method: (§1)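 Cells seeded at 5×10^3/well, attached overnight, then exposed to the test compound for 24, 48 and 72 h. The compound was given from DMSO at 0.1% final DMSO in medium with 5% FBS, with DMSO-only controls. H441 were maintained in McCoy's 5A with 5% FBS. Panc-1 and MiaPaCa-2 were maintained in RPMI 1640 with 10% FBS. Readout was hexosaminidase: 7.5 mM p-nitrophenyl substrate solution (citrate, pH 5), 37°C 30 min, glycine/EDTA stop (pH 10.4), A405.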
# [3] = test system: pancreatic cancer cells MiaPaCa-2; assay: cell proliferation by hexosaminidase assay; assay type: cell-based; settings: MiaPaCa-2 cells, 1 and 10 μM, 24–72 h
# Summary of the method: as §1
# [4] = test system: pancreatic cancer cells Panc-1; assay: cell proliferation by hexosaminidase assay; assay type: cell-based; settings: Panc-1 cells, 1 and 10 μM, 24–72 h
# Summary of the method: as §1
# xenograft Panc-1 tumors = assay: mouse model of xenograft Panc-1 tumors; assay type: in vivo, athymic nude mice; settings: 5 μg intraperitoneal daily for 3 weeks
# Summary of the method: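 Five-week-old male athymic nude mice received 1 × 10^6 Panc-1 cells in each flank. Once tumors reached about 500 mm3, the test compound was given intraperitoneally at 5 μg/injection daily for 3 weeks. Tumors were measured weekly by caliper, with volume = length × width × depth × 0.5236. Tumors were excised and weighed at sacrifice. n = 4 per group versus untreated control, significance at p < 0.05.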
# [5] = Tc-99m-labeled EFAH, intravenous, rats, 24 h
"accumulation of radiolabeled compound in tumor tissue ([1]; intravenous, rats with H441 xenograft, 24 h)",free Tc-99m radioactivity in rat urine by HPLC ([1]; urine collected after 30 min of injection),solubility (aqueous solubility) [µg/mL],"injected dose accumulated in intestine [1, 5] [%]","injected dose accumulated in liver [1, 5]",Compound,"route of clearance ([1]; intravenous, rats)",anti-proliferative activity compared with EF24 [2],anti-proliferative activity compared with EF24 [3],anti-proliferative activity compared with EF24 [4],"excised tumor weight (xenograft Panc-1 tumors; at necropsy, control about 2.5 g) [g]",mean tumor volume reduction (xenograft Panc-1 tumors; versus control) [%],tumor weight decrease (xenograft Panc-1 tumors; versus control) [%]
"measurable, but little",no free Tc-99m radioactivity was found,–,–,–,"Tc-99m-labeled N-{2-[3,5-Bis-(2-fluorobenzylidene)-4-oxo-piperidin-1-yl]-ethyl}-6-hydrazinonicotinamide [Tc-99m-EFAH]",clearance depended on hepatobiliary route,–,–,–,–,–,–
–,–,1200,–,–,"O=C1C(=Cc2ccccc2F)CNCC1=Cc1ccccc1F [EF24, 3,5-Bis-(2-fluorobenzylidene)-4-piperidone, reference compound]",–,–,–,–,–,–,–
–,–,3500,~14.3,Approximately 23.7%,"NNc1ccc(C(=O)NCCN2CC(=Cc3ccccc3F)C(=O)C(=Cc3ccccc3F)C2)cn1 [EFAH, N-{2-[3,5-Bis-(2-fluorobenzylidene)-4-oxo-piperidin-1-yl]-ethyl}-6-hydrazinonicotinamide]",mostly eliminated by hepatobiliary route,as effective as EF24,as effective as EF24,as effective as EF24,0.45,79,82
